As usually defined, the inhibition is the share of the control response that was lost under treatment. The IC50 is the midpoint of a concentration-inhibition curve.

The values that follow come from ChEMBL document CHEMBL4219238, “Design, synthesis, molecular modelling and in vitro cytotoxicity analysis of novel carbamate derivatives as inhibitors of Monoacylglycerol lipase” (Bioorg Med Chem, 2018).

The source made the active and inactive calls. No cut-off for these calls is given here.

Assay [1] deals with B16-F10. Briefly: Induction of apoptosis in mouse B16F10 cells assessed as late apoptotic cells at 10 uM after 48 hrs by Annexin V-FITC/propidium iodide staining based flow cytometry (reference value: 7.39%). It counts as functional. In general terms: A flow cytometer gives signals particle by particle.
Assay [2] relates to B16-F10. Briefly: Induction of apoptosis in mouse B16F10 cells assessed as live cells at 75 nM after 48 hrs by Annexin V-FITC/propidium iodide staining based flow cytometry (reference value: 79.55%). The format is functional.
Assay [3] deals with B16-F10. Put plainly: Effect on ABHD6 mRNA expression in mouse B16F10 cells by RT-PCR method. The format is functional.
The test system of assay [4] is B16-F10. Briefly: Induction of apoptosis in mouse B16F10 cells assessed as live cells at 10 uM after 48 hrs by Annexin V-FITC/propidium iodide staining based flow cytometry (reference value: 88.04%). It counts as functional.
Assay [5] concerns the target T1, Monoglyceride lipase (Mus musculus) (UniProt O35678).
T1 sequence (whole entry): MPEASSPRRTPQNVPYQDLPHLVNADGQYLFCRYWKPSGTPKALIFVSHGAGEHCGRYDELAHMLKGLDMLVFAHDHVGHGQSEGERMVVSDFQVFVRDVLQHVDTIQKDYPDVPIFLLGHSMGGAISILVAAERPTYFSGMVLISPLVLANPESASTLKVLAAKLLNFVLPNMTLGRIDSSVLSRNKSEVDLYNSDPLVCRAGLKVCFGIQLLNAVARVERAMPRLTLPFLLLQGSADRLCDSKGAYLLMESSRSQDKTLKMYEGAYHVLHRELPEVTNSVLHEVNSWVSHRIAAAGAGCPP
Put plainly: Inhibition of MAGL in mouse B16-F10 intact cells at 10 uM using 7-HRA as substrate preincubated for 6 hrs followed by substrate addition by fluorescence assay. The format is cell-based. The essentials:
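Intact B16-F10 cells cultured 6 h with compound or DMSO, homogenised 30 min at 4 °C in lysis buffer and spun 1,500 × g 5 min. 1 μg lysate assayed with 10 μM 7-HRA (ex 571/em 588 nm); 5-min values reported; mean ± SEM, n = 3.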

Assay [6] deals with B16-F10. Briefly: Induction of apoptosis in mouse B16F10 cells assessed as early apoptotic cells at 35 nM after 48 hrs by Annexin V-FITC/propidium iodide staining based flow cytometry (reference value: 1.43%). It counts as functional.
Assay [7] deals with B16-F10. Put plainly: Induction of apoptosis in mouse B16F10 cells assessed as necrotic cells at 10 uM after 48 hrs by Annexin V-FITC/propidium iodide staining based flow cytometry (reference value: 2.62%). It counts as functional.
Assay [8] relates to B16-F10. Briefly: Antiproliferative activity against mouse B16F10 cells at 35 to 75 nM after 48 hrs by Cyto Tracker red dye based flow cytometry. The format is functional, cell-based. The gist of the method: (§1)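 B16-F10 cells (Iscove's medium, 10% heat-inactivated FBS, 37 °C, 5% CO2) exposed to compound or DMSO for 48 h, stained with CytoTrack Red 628/643 and analysed by flow cytometry. Proliferation index (average number of cells that an initial cell became) expressed as fold change over DMSO control; n = 3; one-way ANOVA with Tukey post-test.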

For assay [9], the system named is B16-F10. Briefly: Effect on ABHD12 mRNA expression in mouse B16F10 cells by RT-PCR method. The format is functional.
Assay [10] relates to B16-F10. Briefly: Antiproliferative activity against mouse B16F10 cells at 10 uM after 48 hrs by Cyto Tracker red dye based flow cytometry. The format is functional, cell-based. The gist of the method:
as §1

Assay [11] concerns MCF7. Briefly: Induction of apoptosis in human MCF7 cells at 10 uM after 48 hrs by Annexin V-FITC/propidium iodide staining based flow cytometry. It counts as functional, cell-based. The essentials: (§2)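 HEK293T (DMEM with 10% FBS) or MCF7 (DMEM/Ham's F-12 1:1, 10% FBS) cells treated 48 h with 10 μM compound or DMSO. Staining with Alexa Fluor 488 annexin V plus 5 μg/ml PI in HEPES/NaCl/CaCl2 binding buffer; 10,000 cells per sample read by flow cytometry; n = 3, mean ± S.E.M.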

Assay [12] relates to B16-F10. Briefly: Effect on MAGL mRNA expression in mouse B16F10 cells by RT-PCR method. The format is functional.
The test system of assay [13] is B16-F10. Briefly: Induction of apoptosis in mouse B16F10 cells assessed as live cells at 35 nM after 48 hrs by Annexin V-FITC/propidium iodide staining based flow cytometry (reference value: 79.55%). The format is functional.
In assay [14] the test system is MCF7. Put plainly: Induction of apoptosis in human MCF7 cells assessed as necrotic cells at 10 uM after 48 hrs by Annexin V-FITC/propidium iodide staining based flow cytometry (reference value: 5.42%). It counts as functional. The essentials: as §2
Another assay addresses T2, Monoglyceride lipase (Mus musculus, UniProt O35678).
T2 sequence (O35678 whole entry): T1 sequence (whole entry)
Put plainly: Inhibition of MAGL in mouse B16-F10 cells using 7-HRA as substrate preincubated for 60 mins followed by substrate addition measured every 2.5 mins for 2 hrs by fluorescence assay. The note with it: read-out: IC50. It counts as cell-based.

Assay [15] concerns B16-F10. Put plainly: Induction of apoptosis in mouse B16F10 cells assessed as late apoptotic cells at 75 nM after 48 hrs by Annexin V-FITC/propidium iodide staining based flow cytometry (reference value: 13.54%). The format is functional.
For assay [16], the target named is T3, Fatty-acid amide hydrolase 1 (Homo sapiens) (UniProt O00519).
T3 sequence (whole entry): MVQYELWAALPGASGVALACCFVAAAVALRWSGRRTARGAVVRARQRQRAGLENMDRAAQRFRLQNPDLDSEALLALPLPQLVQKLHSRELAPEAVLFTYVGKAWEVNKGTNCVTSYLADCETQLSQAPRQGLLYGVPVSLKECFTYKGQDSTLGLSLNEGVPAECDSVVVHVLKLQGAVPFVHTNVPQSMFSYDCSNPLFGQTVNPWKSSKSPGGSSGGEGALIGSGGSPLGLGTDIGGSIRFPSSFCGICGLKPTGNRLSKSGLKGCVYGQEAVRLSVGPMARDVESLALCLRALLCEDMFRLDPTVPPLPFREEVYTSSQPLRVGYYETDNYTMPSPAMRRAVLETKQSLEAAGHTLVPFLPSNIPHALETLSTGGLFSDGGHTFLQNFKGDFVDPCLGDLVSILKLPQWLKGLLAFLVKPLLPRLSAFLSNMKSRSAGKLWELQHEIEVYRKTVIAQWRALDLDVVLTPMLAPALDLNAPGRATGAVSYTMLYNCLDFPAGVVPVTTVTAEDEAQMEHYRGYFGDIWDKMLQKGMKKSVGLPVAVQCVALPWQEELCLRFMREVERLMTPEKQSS
Put plainly: Inhibition of human FAAH at 10 uM using AAMCA as substrate preincubated for 1 hr followed by substrate addition measured after 30 mins by fluorescence assay relative to control. The gist of the method: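 Recombinant human FAAH (C-terminal His-tagged, Sf21), 1 U/well, in 50 mM Tris-HCl, 1 mM EDTA, pH 9, preincubated 1 h at room temperature with 10 μM compound (final). AAMCA added to 20 μM final; fluorescence (ex 360/em 460 nm) read every 3 min for 30 min. Rate by linear regression, no-enzyme background subtracted, normalised to no-inhibitor control.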

Assay [17] has as its system B16-F10. Briefly: Induction of apoptosis in mouse B16F10 cells assessed as late apoptotic cells at 35 nM after 48 hrs by Annexin V-FITC/propidium iodide staining based flow cytometry (reference value: 13.54%). The format is functional.
Assay [18] has as its system MCF7. Put plainly: Induction of apoptosis in human MCF7 cells at 10 uM after 48 hrs in presence of MAGL inhibitor JZL184 by Annexin V-FITC/propidium iodide staining based flow cytometry. The format is functional, cell-based.

In the case of `O=C(Nc1cccc(-c2ccc(C(F)(F)F)cc2)c1)OCc1ccco1`, the Activity is recorded as 64.08% in the assay with B16-F10 [1]; 62.84% in the assay on B16-F10 [2]; 17.8% in the assay with B16-F10 [4]; 1.9% with B16-F10 [6]; 14.25% in the assay on B16-F10 [7]; 66.12% in the assay with B16-F10 [13]. For the same molecule, the Activity in the assay with MCF7 [14] came to 5.33%; in the assay with B16-F10 [15], 30.39%; in the assay on B16-F10 [17], 29.37%. The deltaCT in the assay on B16-F10 [3] is reported as 10.73; in the assay on B16-F10 [9], 16.84; with B16-F10 [12], 11.05. Besides, in [5], the inhibition result is “Active”. The result with B16-F10 [8], with B16-F10 [10], in the assay with MCF7 [11] and in the assay with MCF7 [18] was Active. The IC50 at Monoglyceride lipase worked out at 13.2 µM. Moreover, the inhibition in assay [16] came out at 10%.
